The source of these data is ChEMBL document CHEMBL1148626, “Synthesis and biological evaluation of novel, peripherally selective chromanyl imidazolethione-based inhibitors of dopamine beta-hydroxylase” (2006).

Experiment [1] addresses T1, Dopamine beta-hydroxylase (Homo sapiens) (UniProt P09172).
T1 sequence (whole entry): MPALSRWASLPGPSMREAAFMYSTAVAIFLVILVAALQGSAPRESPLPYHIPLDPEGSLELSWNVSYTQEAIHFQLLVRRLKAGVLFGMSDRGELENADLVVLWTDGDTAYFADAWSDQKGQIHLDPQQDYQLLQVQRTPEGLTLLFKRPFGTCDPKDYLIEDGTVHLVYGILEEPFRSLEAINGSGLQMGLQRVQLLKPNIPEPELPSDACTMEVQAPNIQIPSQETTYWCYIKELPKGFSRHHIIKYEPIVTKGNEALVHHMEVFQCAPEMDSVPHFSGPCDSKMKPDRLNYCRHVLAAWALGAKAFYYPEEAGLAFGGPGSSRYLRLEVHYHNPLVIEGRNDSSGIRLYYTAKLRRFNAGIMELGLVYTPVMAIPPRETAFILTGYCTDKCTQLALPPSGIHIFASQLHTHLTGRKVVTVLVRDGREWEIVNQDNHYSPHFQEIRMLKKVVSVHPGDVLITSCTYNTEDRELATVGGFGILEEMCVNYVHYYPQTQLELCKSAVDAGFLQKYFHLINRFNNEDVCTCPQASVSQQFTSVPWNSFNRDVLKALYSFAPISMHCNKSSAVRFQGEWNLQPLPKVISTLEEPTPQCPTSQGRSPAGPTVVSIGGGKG
Kind of experiment: Effect on DBH activity in presence of dopamine by measuring Noradrenaline level. Set-up: concentration or dose not given beside the values. The format is functional. Summed up:
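Inhibitor at 5 µM in 200 mM sodium acetate pH 5.0 containing N-ethylmaleimide, CuSO4, catalase, pargyline, fumarate and 20 mM ascorbate. Preincubated 20 min at 37 °C, then dopamine added as substrate and reacted 45 min at 37 °C. Stopped with perchloric acid and filtered. Noradrenaline formed quantified by HPLC-ECD (0.75 V). Residual activity given as % of control, mean ± SEM of three experiments.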

The species entered for experiment [2] is Mus musculus. Kind of experiment: Effect on noradrenaline levels in mouse left ventricle after 9 hrs. The format is functional, organism-based. To be noted: NMR1, Heart left ventricle. Put shortly:
(§1)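 Male NMRI mice given test compound or vehicle (water) orally by gavage at a range of doses. At 9 h postdose, decapitation. Tissue (left ventricle or brain parietal cortex) weighed, held in 0.2 M perchloric acid 12 h at 4 °C in the dark, then filtered by centrifugation. Noradrenaline measured by HPLC with electrochemical detection. Value given as % of vehicle control.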

The species entered for experiment [3] is Rattus norvegicus. The experiment in a line: Decrease in noradrenaline tissue levels in rat brain parietal and frontal cortex. The format is functional, organism-based. To be noted: Wistar, Cerebral cortex. Put shortly: (§2)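 Male Wistar rats dosed orally by gavage at 100 mg/kg, with water as vehicle. Killed by decapitation 9 h postdose. Frontal and parietal cortex, left atrium and left ventricle taken, extracted in 0.2 M perchloric acid (12 h, 4 °C, dark) and filtered. Noradrenaline by HPLC-electrochemical detection, as % of control without inhibitor. Mean ± SEM, four animals per group.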

Experiment [4] deals with Rattus norvegicus. Kind of experiment: Decrease in noradrenaline tissue levels in rat at 100 mg/kg, po after 9 hrs. The format is functional, organism-based. Also noted: dose 100 mg/kg. To be noted: Wistar. Summed up: as §2
The test system of experiment [5] is Mus musculus. Kind of experiment: Time for maximum effect for noradrenaline tissue reduction at 100 mg/kg, po. The format is functional, organism-based. Set-up: dose 100 mg/kg. To be noted: NMR1. Put shortly: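 Mice given 100 mg/kg orally in water by gavage. Heart taken 6, 9, 18 and 24 h postdose and extracted in 0.2 M perchloric acid. Noradrenaline measured by HPLC with electrochemical detection, as % of control without inhibitor. Mean ± SEM, four animals per group. Time of maximum effect taken from the time course.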

Experiment [6] concerns Mus musculus. Kind of experiment: Decrease in noradrenaline tissue levels in mice heart at 100 mg/kg, po after 18 hrs. Also noted: dose 100 mg/kg. To be noted: NMR1. The format is functional, organism-based. Summed up:
(§3)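 Male NMRI mice housed 10 per cage on a 12 h light/dark cycle at 22 °C. Compound given at 100 mg/kg by oral gavage in water vehicle. Animals decapitated at set times postdose; heart tissue held in 0.2 M perchloric acid for 12 h at 4 °C in the dark, then filtered. NA measured by HPLC with electrochemical detection. Expressed as % of vehicle control, mean ± SEM, n=4 per group.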

Experiment [7] is filed under the species Mus musculus. The experiment in a line: Decrease in noradrenaline tissue levels in mouse brain parietal cortex after 9 hrs. The format is functional, organism-based. The following applies: NMR1. Put shortly:
as §1

For experiment [8], the system named is Mus musculus. Kind of experiment: Effect on recovery of noradrenaline levels in mice at 100 mg/kg after 24 hrs. The format is functional. Put shortly: as §3

Active and inactive are the calls of the source. The calls are words filed in the database; no cut-off is given here.

As for `NCCc1cnc(S)n1[C@H]1COc2ccc(F)cc2C1`, the Activity in experiment [1] came out at 8%.

In the case of `NCCc1cnc(S)n1[C@H]1COc2c(cccc2[N+](=O)[O-])C1`, the Activity in experiment [1] worked out at 53.2%.

As for `NCCc1cnc(S)n1[C@H]1COc2ccccc2C1`, in experiment [1], the Activity is 3%. For `Cl.NCc1c[nH]c(=S)n1[C@H]1CCc2c(F)cc(F)cc2C1` [NEPICASTAT HYDROCHLORIDE], the Activity entry was “Dose-dependent effect” in the experiment filed under Mus musculus [2], 0% in experiment [1], “Dose-dependent effect” in the experiment listed under Mus musculus [7] and 50% in the experiment on Mus musculus [8]. In addition, the result in the experiment listed under Rattus norvegicus [3], in the experiment with Rattus norvegicus [4] and in the experiment with Mus musculus [6] was Active. In addition, the Tmax with Mus musculus [5] came out at 9 h. Consider `NCCc1cnc(S)n1[C@H]1COc2ccc([N+](=O)[O-])cc2C1`, for which, in experiment [1], the Activity was determined as 94.8%. In the case of `NCCCc1cnc(S)n1[C@H]1CCc2c(F)cc(F)cc2C1`, the Activity in experiment [1] worked out at 8.1%.

Regarding `NCCc1cnc(S)n1[C@H]1COc2c(F)cccc2C1`, in experiment [1], the Activity is 6.9%. On to `NCCc1cnc(S)n1[C@H]1COc2ccc(O)cc2C1`, for which the Activity in experiment [1] came out at 0%.

Regarding `NCCc1cnc(S)n1[C@H]1COc2cc(Cc3ccccc3)c(O)cc2C1`, in experiment [1], the Activity came to 86.1%. As to `NCCc1cnc(S)n1[C@@H]1COc2c(F)cc(F)cc2C1`, the Activity in experiment [1] came out at 50.2%. With `NCc1cnc(S)n1[C@H]1COc2ccc(O)cc2C1`, in experiment [1], the Activity was determined as 17.8%. On the same count and under the same terms, the same measure for `NCCc1cnc(S)n1[C@H]1COc2c(O)cccc2C1`: 125%; for `COc1cc(Cl)cc2c1OC[C@H](n1c(CCN)cnc1S)C2`: 36.7%; for `COc1ccc2c(c1)CC(n1c(CCN)cnc1S)CS2` (stereo unspecified): 99.4%.

As for `NCCc1cnc(S)n1[C@H]1COc2c(cc(F)c(F)c2F)C1`, the Activity in experiment [1] is 8.2%. Still for that read-out and setting: as for `CNCCc1cnc(S)n1[C@H]1COc2ccccc2C1`, the figure is 2.2%.

With `NCCc1cnc(S)n1[C@H]1CCc2c(F)cc(F)cc2C1`, in experiment [1], the Activity turned out to be 1.6%. In the experiment on Mus musculus [6], the outcome was Active. For the compound `COc1ccc2c(c1)C[C@@H](n1c(CCNCc3ccccc3)cnc1S)CO2`, the Activity in experiment [1] was 66%. Turning to `COc1ccc2c(c1)C[C@@H](n1c(CCN)cnc1S)CO2`, the Activity in experiment [1] came to 54.5%. Same read-out and setting: as for `COc1cc(Cl)c2c(c1)C[C@@H](n1c(CCN)cnc1S)CO2`, the figure is 94%; as for `Oc1ccc2c(c1)C[C@@H](n1c(CCNCc3ccccc3)cnc1S)CO2`, 4.5%. As for `COc1cccc2c1OC[C@H](n1c(CCN)cnc1S)C2`, the Activity in experiment [1] was determined as 6.9%.

Take `NCCc1cnc(S)n1[C@H]1COc2cc(F)c(F)cc2C1`: the Activity in experiment [1] was 9.4%. For the compound `Cl.NCCc1cnc(S)n1[C@H]1COc2c(F)cc(F)cc2C1`, the Activity entry was “Dose-dependent effect” in the experiment filed under Mus musculus [2], 3.3% in experiment [1] and 50% in the experiment on Mus musculus [8]. Besides, the result in the experiment filed under Rattus norvegicus [3] and in the experiment listed under Mus musculus [7] was inactive. Besides, the result in the experiment on Rattus norvegicus [4] and with Mus musculus [6] was Active. Further, in the experiment with Mus musculus [5], the Tmax worked out at 9 h. As to `NCCc1cnc(S)n1C1CSc2ccc(O)cc2C1` (stereo unspecified), the Activity in experiment [1] amounted to 27.3%. As to `NCc1cnc(S)n1[C@H]1COc2ccccc2C1`, the Activity in experiment [1] was found to be 0%.

On to `NCCc1cnc(S)n1[C@H]1CCc2ccccc2C1`, for which, in experiment [1], the Activity was 16.8%. As to `CNCCc1c[nH]c(=S)n1[C@H]1COc2c(F)cc(F)cc2C1`, in experiment [1], the Activity was determined as 2.6%. With `CNCCc1cnc(S)n1[C@H]1COc2ccc(O)cc2C1`, the Activity in experiment [1] turned out to be 15.5%. Consider `NCc1cnc(S)n1[C@H]1COc2c(F)cc(F)cc2C1`, for which the Activity in experiment [1] turned out to be 4.1%. Besides, the outcome in the experiment with Mus musculus [6] was Active.
